MrgX1 antag = antagonists of human MrgX1 receptor. B-score at 10 µM. actives 1.3% (n = 310,000). Q96LB2. MRGX1-HEK293 calcium flux, Fluo-4, BAM8-22 antagonism; active compounds read low;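 active means calcium-response B-score plate-corrected more than 3 library SD below zero, starting fluorescence within 5 deviations, no agonist response on first addition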;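 further: peak minus trough fluorescence over baseline after final BAM8-22 challenge near maximal dose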
Target sequence (Q96LB2 whole entry, looked up): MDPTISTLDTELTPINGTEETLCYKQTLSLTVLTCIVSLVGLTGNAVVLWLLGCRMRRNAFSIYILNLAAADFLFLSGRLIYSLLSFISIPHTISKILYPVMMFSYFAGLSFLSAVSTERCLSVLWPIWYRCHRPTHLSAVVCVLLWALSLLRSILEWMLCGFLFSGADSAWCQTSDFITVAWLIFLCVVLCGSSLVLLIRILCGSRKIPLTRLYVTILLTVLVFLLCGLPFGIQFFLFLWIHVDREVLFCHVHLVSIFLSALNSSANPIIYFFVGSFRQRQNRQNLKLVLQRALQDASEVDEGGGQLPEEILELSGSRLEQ
RGS4 block = human RGS4 inhibition. actives 0.45% (n = 310,000). P49798. AID 463165. B-score at 10 µM. HEK293 M3R/RGS4 inducible, Fluo-4 calcium flux; active compounds read high; triggered by carbachol at its EC20;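 active means B-score, a plate-corrected calcium signal, over three deviations above library mean, with baseline fluorescence within five deviations of library mean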;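 further: RGS4 expression induced by doxycycline in cells with stable M3 receptor; B-score is computed from the integrated fluorescence ratio over baseline after carbachol; higher B-score means a larger calcium signal and so more RGS4 inhibition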
Target sequence (P49798 whole entry, looked up): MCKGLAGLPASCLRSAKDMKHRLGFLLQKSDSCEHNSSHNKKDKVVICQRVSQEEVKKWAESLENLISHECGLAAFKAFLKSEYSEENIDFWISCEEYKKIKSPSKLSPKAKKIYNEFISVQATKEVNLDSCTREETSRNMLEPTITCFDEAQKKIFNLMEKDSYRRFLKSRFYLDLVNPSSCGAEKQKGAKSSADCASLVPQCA
MrgX1 PAM = human MrgX1 positive allosteric modulation, primary screen; actives 0.63% (n = 310,000); B-score at 10 µM; MrgX1-HEK293, Fluo-4 calcium flux, FDSS; active compounds read high;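 active means plate-corrected calcium response at least 3 library SD above typical, normal starting fluorescence, not activating the receptor alone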;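 further: compound read alongside a low EC10 to EC30 dose of BAM8-22 agonist; peak minus trough fluorescence over baseline measured at the second addition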
RGS4 act = potentiators or activators of RGS4; actives 0.92% (n = 310,000); B-score at 10 µM; AID 463111; HEK293 M3R/inducible RGS4, carbachol calcium flux Fluo4; active compounds read low;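 active means B-score of the integrated calcium signal more than 4 SD below the library mean, with starting fluorescence not abnormally high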;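 further: negative B-score means reduced calcium response which marks RGS4 activation or potentiation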
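System: HEK293 FlpIn-TREx cells, stable M3R, doxycycline-inducible RGS4. Timing: overnight RGS4 induction, 30 min dye load 37 °C, 20 min compound RT. Also added: carbachol, ECmax concentration. Measured by: Fluo4 fluorescence kinetic imaging of calcium. Evaluation: integrated calcium ratio converted to B score.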
MrgX1 agonist = activates human MrgX1 receptor signaling | Q96LB2 | MrgX1-HEK293 cells, Fluo-4 calcium fluorescence, agonist mode; active compounds read high | B-score at 10 µM | actives 0.44% (n = 310,000);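 active means calcium response B-score plate-corrected fluorescence ratio at least 3 library SD, with starting fluorescence B-score inside 5 SD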
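Material: HEK293 cells stably expressing human MrgX1 receptor | Quantity: 15,000 cells per well | Times: Cells plated overnight, dye loaded 0.5 h 37 °C, 0.5 h room temperature | Measured by: Kinetic Fluo-4 NW fluorescence of intracellular calcium | Control set: Positive and negative controls per plate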
MrgX1 ant reconf = confirmation of human MrgX1 receptor antagonists; shares compounds with MrgX1 antag; MrgX1-HEK293, BAM8-22 calcium flux, Fluo-4; active compounds read low; remaining BAM8-22 calcium response % of control (active compounds read low), % at 10 µM; actives 19% (n = 2,300); AID 602420;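 active means remaining agonist calcium response no higher than 100% minus 3 SD of agonist-only control wells, with starting fluorescence near control levels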;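 further: agonist BAM8-22 given at a near maximal EC90 to ECmax level; peak minus minimum fluorescence divided by baseline after agonist addition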
HEK293 Ca flux = MrgX1 antagonist counter-screen hit in parental HEK293 cells. shares compounds with MrgX1 antag. Fluo-4 calcium fluorescence, FDSS. fluorescence ratio F(max-min)/F0 at 10 µM. actives 2% (n = 4,000);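 active means duplicate-averaged calcium fluorescence ratio at least three times the standard deviation of buffer wells, a nonspecific response in parental cells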
HEK293 Ca counter = MrgX1 allosteric activator counter-screen hit in parental HEK293 cells | shares compounds with MrgX1 antag | parental HEK293 calcium flux, Fluo-4 fluorescence ratio; active compounds read high | fluorescence ratio F(max-min)/F0 at 10 µM | actives 0.4% (n = 4,000);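 active means calcium fluorescence ratio, averaged over duplicates, at least 3 SD of the buffer-well ratio, meaning a nonspecific response in receptor-free cells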;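 further: untransfected parental HEK293 lacking MrgX1 used as counterscreen for MrgX1 allosteric activators; fluorescence change taken during the second addition on a kinetic imager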
HEK293 Ca cntr2 = activity in parental HEK293 cells lacking MrgX1 receptor | actives 8.7% (n = 4,000) | fluorescence ratio F(max-min)/F0 at 10 µM | Fluo-4 calcium fluorescence (FDSS); active compounds read high | shares compounds with MrgX1 antag;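 active means calcium fluorescence ratio at least three times the spread of buffer wells, meaning a non-specific response in parental cells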
Starred values were filed as active, the others as inactive; i = inactive; . = not tested or not shown. In the library only some 3.5% were active in any assay of this set; here they are far more common.

SMILES	MrgX1 antag	RGS4 block	MrgX1 PAM	RGS4 act	MrgX1 agonist	MrgX1 ant reconf	HEK293 Ca flux	HEK293 Ca counter	HEK293 Ca cntr2
O=C(NC(=S)Nn1cnnc1)c1ccccc1	-8.3*	i	i	i	i	75%*	i	i	i
C#CCOCCOCCOCCNc1nc(N2CCN(C(=O)CCCCCCCCCCNC(=O)[C@@H](CCSC)n3cc(CCO)nn3)CC2)nc(N2CCN(C(=O)CCCCCCCCCCNC(=O)[C@H](CCCN=C(N)N)n3cc(C[C@@H](C)CC)nn3)CC2)n1	i	.	i	.	i	.	.	.	.
Cc1nn(C)c2ncc(C(N)=O)c(Oc3ccc(Cl)cc3)c12	i	i	i	i	i	.	.	.	.
CCC(C)Sc1nc2c(cnn2-c2ccccc2)c(=O)[nH]1 (stereo unspecified)	-4.9*	i	i	i	i	i	i	i	i
COc1cccc2c(=O)c(C(=O)O)c[nH]c12	i	i	i	i	i	.	.	.	.
O=C(O)C1Cc2ccccc2CN1C(=O)CSc1nnc2ccccn12 (stereo unspecified)	i	i	i	i	i	.	.	.	.
Cc1noc(C)c1CSc1ncnc2ccccc12	-7.7*	i	i	i	i	i	i	i	i
N#CCSc1nnc(Cc2cccs2)n1C1CCCCC1	-4.7*	i	i	i	i	i	i	i	i
Cc1cccc(Oc2ncnc(N)c2[N+](=O)[O-])c1C	i	i	i	i	i	.	.	.	.
CCOC(=O)C(NC(=O)c1ccccc1)(Nc1nnc(C)s1)C(F)(F)F (stereo unspecified)	-8.7*	i	i	i	i	i	i	i	i
COc1ccc(CC(=O)Nc2nnc(SCC(=O)NCc3ccco3)s2)cc1OC	i	i	i	i	i	.	.	.	.
Cc1ccc(CN2CCc3c(OCC(=O)Nc4cc(C)ccc4C)cccc3C2=O)cc1	i	i	i	i	i	.	.	.	.
COc1ccc(NC(=O)CSc2nnc3c4c(nc(-c5ccccc5)n23)CC(C)(C)OC4)cc1	-7.2*	i	i	i	i	i	i	i	i
Cc1ccc(-c2nc3cc(N)ccc3o2)cc1	i	i	i	i	i	.	.	.	.
COc1cc2cc3c(N)c(C(=O)Nc4sc(C)c(C)c4C#N)sc3nc2cc1OC	-6.2*	i	i	i	i	74%*	i	i	i
CSc1nnc2n(C)c3c(c(=O)n12)C1(CCCC1)Cc1ccccc1-3	i	i	i	i	i	.	.	.	.
CC(C)Cc1nnc(NC(=O)CCC(=O)NC2CCCc3ccccc32)s1 (stereo unspecified)	-5.2*	i	i	i	i	i	i	i	i
Cc1ccc(OCC(=O)N2CCc3ccccc3C2)cc1	i	i	i	i	i	.	.	.	.
CCOC(=O)C1CCN(C(=O)c2sc3nc(-c4ccc(F)cc4)cn3c2C)CC1	-5.8*	i	i	i	i	i	i	i	i
Nc1c(S(=O)(=O)c2cccs2)c2nc3ccccc3nc2n1CC1CCCO1 (stereo unspecified)	-7*	.	i	.	i	i	i	i	i
Cc1ccccc1C(=O)Oc1ccc(Br)cc1C(=S)N1CCCC1	-9.4*	i	i	i	i	i	i	i	i
O=[N+]([O-])C(=C1Nc2ccccc2N1)/C(Cl)=C(/Cl)Br	i	i	i	i	i	.	.	.	.
CCOC(=O)c1cc2c(=O)n3ccccc3nc2n(Cc2ccco2)c1=NC(=O)c1cccnc1	-15*	i	i	i	i	i	i	i	i
O=C(Nc1cc(S(=O)(=O)N2CCOCC2)ccc1N1CCOCC1)c1cnccn1	-4.8*	i	i	i	i	i	i	i	i
CC1(N(O)/C=C2\C=CC=CC2=O)CCCCC1=O (stereo unspecified)	i	i	i	i	i	.	.	.	.
SMILES	MrgX1 antag	RGS4 block	MrgX1 PAM	RGS4 act	MrgX1 agonist	MrgX1 ant reconf	HEK293 Ca flux	HEK293 Ca counter	HEK293 Ca cntr2
CCCn1nnc(NCc2ccc(OCc3cccs3)c(OC)c2)n1	i	i	i	i	i	.	.	.	.
Cc1cc(NC(=O)CSc2nc3c(c(-c4cccnc4)c2C#N)CCC3)no1	-5.3*	i	i	i	i	i	i	i	i
CCN1CCc2nc(NC(=O)CC(c3ccccc3)c3ccccc3)sc2C1	i	i	i	i	i	.	.	.	.
CCn1c2ccccc2c2cc(CN3CCN(S(=O)(=O)Cc4ccccc4)CC3)ccc21	-8.1*	i	i	i	i	80%*	i	i	i
Cc1cc(Br)ccc1OCC(=O)NC1CCCC1	i	i	i	i	i	.	.	.	.
O=C(NCc1cccnc1)c1c(O)c2cccc3c2n(c1=O)CCC3	i	i	i	i	i	.	.	.	.
CCOc1ccc(/C=C/C(=O)N(C)CC(=O)Nc2cccc(F)c2)cc1OCC	i	i	i	i	i	.	.	.	.
COC(=O)C1=C(CN2CCSCC2)NC(=O)NC1c1cc(C)ccc1C (stereo unspecified)	-5.6*	i	i	i	i	i	i	i	i
O=C(CC(NC(=O)c1ccccc1Cl)c1ccccc1)NC1=NCCS1 (stereo unspecified)	-6.6*	i	i	i	i	i	i	i	i
CCN=C1SC(CC(=O)NC(C)c2ccccc2)C(=O)N1CC (stereo unspecified)	i	i	i	i	i	.	.	.	.
O=C(NCc1ccccc1OC(F)(F)F)C1CCC(=O)N(C2CC2)C1 (stereo unspecified)	i	i	i	i	i	.	.	.	.
O=C(COc1cccc2ccccc12)Nc1ccc(Cl)cc1C(=O)O	-7.5*	i	i	i	i	74%*	i	i	i
Cc1nnc(C)n1/N=C/c1cccnc1	-7.1*	i	i	i	i	i	i	i	i
CCCOc1ccc(Br)cc1CSC(=N)N	-4.6*	i	i	i	i	i	i	i	i
Cc1ccc(S(=O)(=O)Nc2ccccc2-c2ccccc2NS(=O)(=O)c2ccc(C)cc2)cc1	i	i	i	i	i	.	.	.	.
COc1ccc(S(=O)(=O)N2CCN(C(=O)NCc3ccc(OC)c(OC)c3)CC2)cc1	i	i	i	i	i	.	.	.	.
